According to ChEMBL document CHEMBL1124413, “Quinazoline antifolate thymidylate synthase inhibitors: nitrogen, oxygen, sulfur, and chlorine substituents in the C2 position” (J Med Chem, 1989):
Converted amounts (≈) assume the structure as drawn.

Experiments:
L1210 = assay: Tested for inhibition of L1210 mouse leukemia cell growth in culture; type: functional, cell-based
Summary of the method: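 L1210 mouse leukemia cells were grown in culture with the test agent. The result was expressed as IC50, the concentration that inhibits cell growth by 50%.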

Dihydrofolate reductase = target: T1, Dihydrofolate reductase (Homo sapiens, UniProt P00374); assay: Effect against dihydrofolate reductase (DHFR)
T1 sequence (P00374 whole entry): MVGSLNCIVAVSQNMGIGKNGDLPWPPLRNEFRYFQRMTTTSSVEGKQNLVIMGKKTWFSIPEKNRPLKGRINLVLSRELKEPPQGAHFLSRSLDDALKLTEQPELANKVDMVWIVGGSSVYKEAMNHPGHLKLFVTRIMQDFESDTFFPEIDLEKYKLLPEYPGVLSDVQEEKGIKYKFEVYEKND

[1] = pH attained by the compound at saturation after dissolving in 0.01 M aqueous NaH2PO4 initially at pH 7; type: ADME; conditions: buffer
Summary of the method: (§1)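 Compound was dissolved to saturation in 0.01 M aqueous NaH2PO4 adjusted initially to pH 7. Solubility was reported as mg/mL, and the pH reached by the saturated solution was recorded.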

[2] = Compound was tested for its solubility in 0.20 M aqueous NaH2PO4 initially at pH 7; type: ADME; conditions: 0.20 M aqueous NaH2PO4, pH 7
[3] = Compound was tested for its solubility in 0.01 M aqueous NaH2PO4 initially at pH 7; type: ADME; conditions: 0.01 M aqueous NaH2PO4, pH 7; summary of the method: as §1
[4] = pH attained by the compound at saturation after dissolving in 0.20 M aqueous NaH2PO4 initially at pH 7; type: ADME; conditions: buffer

IC50 (L1210) [µM] | Structure (SMILES) | further results
97 | C#CCN(Cc1ccc2nc(NCCN)nc(O)c2c1)c1ccc(C(=O)NC(CCC(=O)O)C(=O)O)cc1 (stereo not drawn) | 
> 100 | C#CCN(Cc1ccc2nc(OCCO)nc(O)c2c1)c1ccc(C(=O)NC(CCC(=O)O)C(=O)O)cc1 (stereo not drawn) | 
60 | C#CCN(Cc1ccc2nc(S)nc(O)c2c1)c1ccc(C(=O)NC(CCC(=O)O)C(=O)O)cc1 (stereo not drawn) | 
67 | C#CCN(Cc1ccc2nc(Cl)nc(O)c2c1)c1ccc(C(=O)NC(CCC(=O)O)C(=O)O)cc1 (stereo not drawn) | 
12 | CCN(Cc1ccc2nc(OC)nc(O)c2c1)c1ccc(C(=O)NC(CCC(=O)O)C(=O)O)cc1 (stereo not drawn) | 
24 | C#CCN(Cc1ccc2nc(NC)nc(O)c2c1)c1ccc(C(=O)NC(CCC(=O)O)C(=O)O)cc1 (stereo not drawn) | 
> 100 | C#CCN(Cc1ccc2nc(NCCN(C)C)nc(O)c2c1)c1ccc(C(=O)NC(CCC(=O)O)C(=O)O)cc1 (stereo not drawn) | 
> 100 | C#CCN(Cc1ccc2nc(-n3ccnc3)nc(O)c2c1)c1ccc(C(=O)NC(CCC(=O)O)C(=O)O)cc1 (stereo not drawn) | 
> 100 | C#CCN(Cc1ccc2nc(OCC)nc(O)c2c1)c1ccc(C(=O)NC(CCC(=O)O)C(=O)O)cc1 (stereo not drawn) | 
7 | COc1nc(O)c2cc(CN(C)c3ccc(C(=O)NC(CCC(=O)O)C(=O)O)cc3)ccc2n1 (stereo not drawn) | 
> 100 | C#CCN(Cc1ccc2nc(Oc3ccccc3)nc(O)c2c1)c1ccc(C(=O)NC(CCC(=O)O)C(=O)O)cc1 (stereo not drawn) | 
13 | C#CCN(Cc1ccc2nc(SC)nc(O)c2c1)c1ccc(C(=O)NC(CCC(=O)O)C(=O)O)cc1 (stereo not drawn) | 

More lines, now with the values behind:

Structure (SMILES) | IC50 (L1210) [µM] | further results
C#CCN(Cc1ccc2nc(NCCO)nc(O)c2c1)c1ccc(C(=O)NC(CCC(=O)O)C(=O)O)cc1 (stereo not drawn) | 47 | 
COc1nc(O)c2cc(CN(CCF)c3ccc(C(=O)NC(CCC(=O)O)C(=O)O)cc3)ccc2n1 (stereo not drawn) | 17 | 
C=CCN(Cc1ccc2nc(OC)nc(O)c2c1)c1ccc(C(=O)NC(CCC(=O)O)C(=O)O)cc1 (stereo not drawn) | 16 | 
COc1nc(O)c2cc(CNc3ccc(C(=O)NC(CCC(=O)O)C(=O)O)cc3)ccc2n1 (stereo not drawn) | 6.4 | Ki (Dihydrofolate reductase): ~0.6 µM
C#CCN(Cc1ccc2nc(OC)nc(O)c2c1)c1ccc(C(=O)NC(CCC(=O)O)C(=O)O)cc1 (stereo not drawn) | 1.9 | pH [1]: 4.93; solubility [2]: 6600 µg/mL (≈ 13400 µM); solubility [3]: 1200 µg/mL (≈ 2440 µM); pH [4]: 5.67
COc1nc(O)c2cc(CN(CCO)c3ccc(C(=O)NC(CCC(=O)O)C(=O)O)cc3)ccc2n1 (stereo not drawn) | 7.3 | 
C#CCN(Cc1ccc2nc(NCC)nc(O)c2c1)c1ccc(C(=O)NC(CCC(=O)O)C(=O)O)cc1 (stereo not drawn) | > 100 | 
C#CCN(Cc1ccc2nc(OCCOC)nc(O)c2c1)c1ccc(C(=O)NC(CCC(=O)O)C(=O)O)cc1 (stereo not drawn) | 100 | 
C#CCN(Cc1ccc2[nH]c(N)nc(=O)c2c1)c1ccc(C(=O)NC(CCC(=O)O)C(=O)O)cc1 (stereo not drawn) | 3.4 | pH [1]: 5.76; solubility [2]: 60 µg/mL (≈ 126 µM); solubility [3]: 50 µg/mL (≈ 105 µM); pH [4]: 6.78
C#CCN(Cc1ccc2nc(N(C)C)nc(O)c2c1)c1ccc(C(=O)NC(CCC(=O)O)C(=O)O)cc1 (stereo not drawn) | > 100 | 
C#CCN(Cc1ccc2nc(NCC(=O)O)nc(O)c2c1)c1ccc(C(=O)NC(CCC(=O)O)C(=O)O)cc1 (stereo not drawn) | > 100 | 
COc1nc(O)c2cc(CN(CCCO)c3ccc(C(=O)NC(CCC(=O)O)C(=O)O)cc3)ccc2n1 (stereo not drawn) | 80 | 
